Results from ChEMBL document CHEMBL2010802, “Melodinines M-U, cytotoxic alkaloids from Melodinus suaveolens” (J Nat Prod, 2012).

Experiments:
Format in all cases: functional, cell-based
HL-60 = test: Cytotoxicity against human HL60 cells after 48 hrs by MTT assay; details: HL-60, 48 h
In short: (§1)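 Cells grown in RPMI-1640 or DMEM with 10% FBS, 5% CO2, 37 °C, at 1 × 10^5 cells/mL. Adherent lines (A-549, MCF-7, SMMC-7721, SW480) were left to attach 12 h before dosing; suspension HL-60 was seeded just before dosing. Exposed 48 h to 0.064, 0.32, 1.6, 8 and 40 μM in triplicate, with cisplatin as positive control. MTT viability read-out; IC50 by Reed and Muench method.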

SMMC-7721 = test: Cytotoxicity against human SMMC7721 cells after 48 hrs by MTT assay; details: SMMC-7721, 48 h; in short: as §1
A549 = test: Cytotoxicity against human A549 cells after 48 hrs by MTT assay; details: A549, 48 h; in short: as §1
MCF7 = test: Cytotoxicity against human MCF7 cells after 48 hrs by MTT assay; details: MCF7, 48 h; in short: as §1
SW480 = test: Cytotoxicity against human SW480 cells after 48 hrs by MTT assay; details: SW480, 48 h; in short: as §1

Compound | IC50 (HL-60) [µM] | IC50 (SMMC-7721) [µM] | IC50 (A549) [µM] | IC50 (MCF7) [µM] | IC50 (SW480) [µM]
CC[C@]12C=CCN3CC[C@]4(C(=C(C(=O)OC)C1)Nc1cc(OC)ccc14)[C@@H]32 | 0.5 | 1.1 | 1 | 0.2 | 2.4
CC[C@]12C=CCN3CC[C@]4(C(=C(C(=O)OC)C1)Nc1cc(O)ccc14)[C@@H]32 | 6 | 15.5 | 17.6 | > 40 | > 40
COC(=O)C1=C2Nc3ccccc3[C@@]23CCN2CC=C[C@@]([C@@H](C)OC(C)=O)(C1)[C@H]23 | 5.8 | 6 | 15.5 | 14.2 | 15
COC(=O)C1=C2Nc3cc(OC)ccc3[C@@]23CCN2CC=C[C@@]([C@@H](C)O)(C1)[C@H]23 | 6.3 | 16 | 19.7 | 21.3 | 13.1
CC[C@]12C=C[C@@H](CC(C)=O)N3CC[C@]4(C(=C(C(=O)OC)C1)Nc1ccccc14)[C@@H]32 | 0.2 | 0.3 | 0.6 | 0.4 | 0.5
CC[C@@]12CC(C(=O)OC)=C3Nc4ccccc4[C@@]34CCN(C[C@@H]3O[C@@H]31)[C@@H]24 [LOCHNERICINE] | 15.5 | 24.7 | > 40 | > 40 | > 40
CC[C@]12C=CCN3CC[C@]4(C(=C(C(=O)OC)C1)Nc1cc(O)c(C)cc14)[C@@H]32 [MELODININE N] | 3.5 | 15.5 | 18.5 | 15 | 15.1
CC[C@]12C=CCN3CC[C@]4(C(=C(C(=O)OC)C1)Nc1cc(O)c(COC)cc14)[C@@H]32 [MELODININE O] | 10 | 15.2 | 18.2 | 15.7 | 14.9
CC[C@]12C=CCN3CC[C@]4(C(=C(C(=O)OC)C1)Nc1ccc(O)cc14)[C@@H]32 [MELODININE P] | 28.1 | > 40 | > 40 | > 40 | > 40
COC(=O)C1=C2Nc3ccccc3[C@@]23CCN2[C@H](CC(C)=O)C=C[C@@]([C@@H](C)O)(C1)[C@H]23 [MELODININE R] | 0.7 | 3.3 | 3.9 | 1.8 | 1.6
CC[C@@]12CC(C(=O)OC)=C3Nc4ccccc4[C@@]34CCN([C@H](CC(C)=O)[C@@H]3O[C@@H]31)[C@@H]24 [MELODININE S] | 4.8 | 11.2 | 15.2 | 7 | 13.5
CC[C@]12C=CCN3CC[C@]4(C(=C(C(=O)OC)C1)Nc1ccccc14)[C@@H]32 [TABERSONINE] | 4.5 | 5.6 | 14.7 | 9.9 | 12.1
